Test: Toxicity liver stage against HepG2, at 10uM
Type: cell-based
Design: test concentration 10 uM, cell line HepG2-A16-CD81EGFP
Details: human, HepG2-A16-CD81EGFP cells; read-out: INHIBITION
Outline: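 Uninfected HepG2-A16-CD81EGFP cells, 3 × 10^3 per well, 1536-well, plated on prespotted compound at 10 μM final, parasite-free screening media added to match infected plates; puromycin 10 μM positive, DMSO 0.5% negative; run in parallel with 48 h PbLuc assay at 37 °C, 5% CO2; viability by CellTiter-Glo luminescence, normalized to controls.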

SMILES	cytotoxicity at 10 µM
O=C1CC(N2CCN(c3ccc(F)cc3)CC2)C(=O)N1Cc1cccs1 (stereo not given)	-0.31%
COc1cccc2c1ccn2CCC(=O)Nc1c2c(nn1C)CSC2	5.11%
CC(=O)Nc1nc2c(s1)CN(CC(=O)Nc1ccc(C)c(Cl)c1)CC2	-6.17%
Cc1cs/c(=N\C(=O)c2c3c(nc4onc(C)c24)CCC3)[nH]1	1.26%
CCn1cc(S(=O)(=O)N2CCN(S(=O)(=O)c3ccc(Br)s3)CC2)c(C)n1	4.64%
Cn1cc(S(=O)(=O)NCc2ccc(F)cc2)cn1	1.25%
COCc1nc(N(C)C)ncc1C(=O)NC(C)c1ccccc1 (stereo not given)	6.03%
Cc1cc(Oc2ccccc2)nc(C2CCN(CCO)CC2)n1	-1.99%
CC(C)(C)NC(=O)[C@@H]1CNC[C@]12Cc1ccccc1C(=O)N2	-0.42%
CC(C)NC(=O)c1cc(-c2ccc(S(C)(=O)=O)cc2)nc2c1cnn2C	4.21%
O=C(N1CCOCC1)N1CCN(c2ccc(Cl)nn2)C(=O)C1	8.57%
COc1ncc(C(F)(F)F)c(C(=O)O)c1Cl	16.7%
O=C(O)c1cc(NS(=O)(=O)c2ccccc2F)ccc1N1CCSCC1	-5.27%
O=C(O)CCCc1ccc2c(c1)CC(=O)N2	1.51%
CC(C)CCC(=O)N1CCN(C(=O)c2ccc3nccn3c2)CC1	7.42%
O=C(c1cnc(NCc2sccc2Br)c(Cl)c1)N1CCCCC1	6.36%
CC(=O)N1CCCN(C(=O)NC(C)Cn2ccnc2)CC1 (stereo not given)	4.52%
Cc1cc(CN(C)C(=O)NC(C)Cc2ccc(O)cc2)no1 (stereo not given)	4.93%
Cc1ccccc1CCCN(C)S(C)(=O)=O	5.41%
COc1cccc(COCC(=O)NC(C(N)=O)c2ccccc2)c1 (stereo not given)	-3.73%
COC(CNC(=O)c1ccoc1)c1cccc(Cl)c1 (stereo not given)	3.3%
CCCc1noc(CCC(=O)N2CCN(C)CC2c2ccccc2)n1 (stereo not given)	-7.47%
CCCNC(=O)CNC(=O)c1scnc1C	8.86%

SMILES	cytotoxicity at 10 µM
CCN(Cc1nnsc1Cl)C(C)c1ccc(C#N)cc1 (stereo not given)	18.9%
CC(C)Nc1cccc(CNC(=O)N2CCCC2)c1	1.98%
COc1ccccc1C(=O)N1CCC(O)(c2cccc(C)c2C)CC1	12.1%
CCS(=O)(=O)CCN1CCN(C(C)c2cccnc2)CC1 (stereo not given)	8.65%
O=C(Nc1ccccn1)C1CCN(Cc2cc3c(cc2O)OCO3)CC1	7.19%
CC(=O)c1cccc(S(=O)(=O)N2CCC(c3noc(C)n3)CC2)c1	7.85%
Cc1csc(C2(NCc3csc(C4CC4)n3)CCCC2)n1	4.32%
Cc1ccc(N2C[C@H]3OCC[C@H]3[C@H](C(=O)NCc3ccco3)C2)nn1	-67.4%
Cc1cccc2cc(C(=O)N3CCC(F)(F)CC3)n(C)c12	3.76%
CCc1[nH]c2ccc(CNc3cncc(C(=O)N(C)C)n3)cc2c1C	7.59%
CCCn1c(C)c(CC(=O)N[C@H](C)C(=O)OC)c2c1CC(C)(C)CC2=O	-2.06%
OCC1(O)CCN(c2ncccc2C(F)(F)F)CC1	-13.6%
CC(=O)N[C@@H]1CN(C(=O)c2cnccn2)C[C@H]1c1ccc(C)cc1	6.62%
CC(=O)NCc1nc(CC(C)C)nn1-c1cccc(C)c1	6.54%
Cc1ccccc1C(CC(=O)NCC(N)=O)c1ccccc1 (stereo not given)	5.17%
O=C(c1ccc(S(=O)(=O)N2CCSCC2)cc1)N1CCCCCC1	13.9%
O=C(NCC(O)c1cccc(F)c1)C1CCN(C(=O)C2CCC2)CC1 (stereo not given)	4.43%
Cc1nc(NC(=O)C(C)N2CCN(c3ccccc3F)CC2)sc1C (stereo not given)	-0.879%
Cc1noc(C)c1CN1C[C@@H](NS(=O)(=O)N(C)C)[C@H](C(C)C)C1	3.61%
O=C(NC1CC1)N1CCn2c(Cn3cccn3)cnc2C1	-72.8%
O=C(c1cccnc1)N1CCN2C[C@H](OCc3ccccc3)C[C@H]2C1	-75.2%
CC1CCN(c2nc3cn(-c4ccc(F)cc4)c(=O)c-3c[nH]2)CC1	3.47%
